A short description of series [1]: Apparent permeability from apical (pH 6.5) to […] of human Caco2 cells. Conditions: Caco-2, pH 6.5. The class given is ADME, cell-based. On the technique in general: Passage across Caco-2 layers is used to estimate intestinal permeability.
The subject of series [2] is Mus musculus. Briefly: Inhibition of Akt phosphorylation in SCID mouse xenografted with PTEN-null human PC3 cells at 50 mg/kg, po measured after 30 mins. The class given is functional. Particulars: PC-3, 0.5 h. A digest of the protocol: (§1)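 SCID mice carrying PTEN-null PC3 prostate xenografts received a single oral dose as a suspension (50, 100 or 200 mg/kg).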
For series [3], the target named is Phosphatidylinositol 4,5-bisphosphate 3-kinase catalytic subunit gamma isoform (Homo sapiens, UniProt P48736). Briefly: Inhibition of human recombinant PI3Kgamma assessed as depletion of ATP substrate by Ultra Glo luciferase assay. A digest of the protocol: (§2)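 Enzyme IC50s are reported as the geometric mean of 3 or more values.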
Series [4] is filed under the species Homo sapiens. Put plainly: Ratio of IC50 for PI3Kalpha human BT474 cells to IC50 PI3Kbeta in human […] cells.
Series [5] in a line: Total plasma concentration in SCID mouse xenografted with PTEN-null human PC3 cells at 50 mg/kg, po measured after 30 mins. The class given is ADME, organism-based, PC-3. Also on record: dose 50 mg/kg, route oral. An outline of the steps:
(§3)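 Total plasma concentration was measured in SCID mice carrying PC3 xenografts after a single oral dose given as a suspension (50, 100 or 200 mg/kg). Samples were taken at 0.5 to 8 h.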
In general terms: Xenograft models place foreign cells or tissue in a host animal.

Series [6] in a line: Ratio of total plasma concentration in PTEN-null human PC3 cells xenografted in SCID mouse at 50 mg/kg, po single dose at 0.5 hrs to IC50 for PI3Kbeta in human […] cells. Also on record: species or system PC-3. An outline of the steps:
(§4)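 SCID mice bearing PTEN-null PC3 prostate tumour xenografts got a single oral dose given as a suspension. Total plasma concentration was measured at the sampled time points (0.5, 4 or 8 h). The value is the […] cover over the PI3Kβ cellular IC50, which comes from inhibition of Ser473 Akt phosphorylation in PTEN-null MDA-MB-468 breast adenocarcinoma cells.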

Series [7] has as its target T1, Phosphatidylinositol 4,5-bisphosphate 3-kinase catalytic subunit alpha isoform (Homo sapiens, UniProt P42336). Put plainly: Inhibition of PI3Kalpha in human BT474 cells assessed as inhibition of […] Akt phosphorylation after 2 hrs by fluorescence assay. The class given is cell-based, BT-474. A digest of the protocol: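 BT474 cells were seeded in DMEM with 10% FCS and 1% glutamine and left to adhere overnight, then treated with compound in DMSO for 2 h at 37 °C and 5% CO2. Cells were lysed with a phosphatase/protease-inhibitor buffer. Lysate was captured on anti-total-Akt plates, probed with anti-phospho-Akt Thr308 and an HRP secondary, and read by fluorescence (ex 325/em 420 nm). Values are the geometric mean of ≥2 determinations.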

Series [8] in a line: Total plasma concentration in SCID mouse xenografted with PTEN-null human PC3 cells at 50 mg/kg, po measured after 4 hrs. The class given is ADME, organism-based, PC-3. Also on record: dose 50 mg/kg, route oral. An outline of the steps:
as §3

Series [9] is described as follows: Fraction unbound in mouse plasma. The class given is ADME, cell-free. An outline of the steps: (§5)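 Protein binding was measured in nude mouse plasma and in human plasma and is expressed as fraction unbound (%).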
Series [10] deals with T2, Phosphatidylinositol 4,5-bisphosphate 3-kinase catalytic subunit delta isoform (Homo sapiens, UniProt O00329).
T2 sequence (O00329 whole entry): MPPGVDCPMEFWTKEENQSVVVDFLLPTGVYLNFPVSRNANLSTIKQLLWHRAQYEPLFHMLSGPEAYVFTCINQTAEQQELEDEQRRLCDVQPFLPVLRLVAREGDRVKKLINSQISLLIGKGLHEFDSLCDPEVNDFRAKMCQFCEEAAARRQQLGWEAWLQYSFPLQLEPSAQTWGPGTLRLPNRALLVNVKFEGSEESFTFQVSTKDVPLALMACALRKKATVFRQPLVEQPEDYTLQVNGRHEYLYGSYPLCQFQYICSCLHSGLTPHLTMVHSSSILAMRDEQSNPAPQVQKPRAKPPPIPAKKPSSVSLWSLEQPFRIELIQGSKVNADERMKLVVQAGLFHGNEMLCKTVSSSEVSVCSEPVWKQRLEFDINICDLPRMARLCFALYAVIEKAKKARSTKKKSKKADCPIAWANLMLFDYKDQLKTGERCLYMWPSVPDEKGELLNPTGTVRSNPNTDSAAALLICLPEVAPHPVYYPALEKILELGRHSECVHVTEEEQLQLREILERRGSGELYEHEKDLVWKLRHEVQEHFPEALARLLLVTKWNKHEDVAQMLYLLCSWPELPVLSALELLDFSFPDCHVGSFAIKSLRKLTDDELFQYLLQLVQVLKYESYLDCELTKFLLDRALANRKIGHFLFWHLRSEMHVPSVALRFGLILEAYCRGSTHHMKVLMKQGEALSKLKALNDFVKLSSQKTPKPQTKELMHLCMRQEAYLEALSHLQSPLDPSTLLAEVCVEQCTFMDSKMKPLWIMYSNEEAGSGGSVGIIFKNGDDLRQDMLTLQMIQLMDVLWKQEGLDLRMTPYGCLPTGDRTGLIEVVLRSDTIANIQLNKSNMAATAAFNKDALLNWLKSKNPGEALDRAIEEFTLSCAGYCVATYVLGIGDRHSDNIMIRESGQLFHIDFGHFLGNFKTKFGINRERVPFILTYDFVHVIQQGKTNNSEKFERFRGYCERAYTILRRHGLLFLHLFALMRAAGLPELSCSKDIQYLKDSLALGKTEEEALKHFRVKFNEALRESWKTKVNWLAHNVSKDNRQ
Put plainly: Inhibition of human recombinant PI3Kdelta assessed as depletion of ATP substrate by Ultra Glo luciferase assay. An outline of the steps: as §2

A short description of series [11]: Clearance in mouse plasma at 5 umol/kg, iv and 30 umol/kg, po. The class given is ADME, organism-based. A digest of the protocol: (§6)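 […] mice were dosed at 5 µmol/kg i.v. and 30 µmol/kg p.o. Clearance is given in mL/min/kg and oral bioavailability in %.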
A short description of series [12]: Ratio of total plasma concentration in PTEN-null human PC3 cells xenografted in SCID mouse at 50 mg/kg, po single dose at 4 hrs to IC50 for PI3Kbeta in human […] cells. Also on record: species or system PC-3. An outline of the steps: as §4
Series [13] in a line: Fraction unbound in human plasma. The class given is ADME, cell-free. An outline of the steps: as §5
In series [14] the target is T3, Phosphatidylinositol 4,5-bisphosphate 3-kinase catalytic subunit beta isoform (Homo sapiens, UniProt P42338). Put plainly: Inhibition of human recombinant PI3Kbeta assessed as depletion of ATP substrate by Ultra Glo luciferase assay. A digest of the protocol: as §2
Series [15] deals with T3, Phosphatidylinositol 4,5-bisphosphate 3-kinase catalytic subunit beta isoform. Put plainly: Inhibition of PI3Kbeta in human MAD-MB-468 cells assessed as inhibition of Ser473 Akt phosphorylation by cellular potency assay.
The nature of series [16]: Bioavailability in mouse plasma at 5 umol/kg, iv and 30 umol/kg, po. The class given is ADME, organism-based. An outline of the steps: as §6
Series [17] deals with T1, Phosphatidylinositol 4,5-bisphosphate 3-kinase catalytic subunit alpha isoform. Briefly: Inhibition of human recombinant PI3Kalpha assessed as depletion of ATP substrate by Ultra Glo luciferase assay. A digest of the protocol: as §2
Series [18] in a line: Buffer/octanol partition coefficient, log D of the compound at pH 7.4 by shake flask method. The class given is physicochemical. An outline of the steps:
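LogD at pH 7.4 was measured by shake-flask with a buffer/octanol volume ratio of 100:1.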

Series [19] deals with Mus musculus. Briefly: Inhibition of Akt phosphorylation in SCID mouse xenografted with PTEN-null human PC3 cells at 50 mg/kg, po measured after 4 hrs. The class given is functional. Particulars: PC-3, 4 h. A digest of the protocol:
as §1

pIC50: −log10 of the molar value.

Consider one compound from ChEMBL document CHEMBL3351561, “Discovery of 9-(1-anilinoethyl)-2-morpholino-4-oxo-pyrido[1,2-a]pyrimidine-7-carboxamides as PI3Kβ/δ inhibitors for the treatment of PTEN-deficient tumours” (Bioorg Med Chem Lett, 2014).

T1 sequence (P42336 whole entry, canonical isoform): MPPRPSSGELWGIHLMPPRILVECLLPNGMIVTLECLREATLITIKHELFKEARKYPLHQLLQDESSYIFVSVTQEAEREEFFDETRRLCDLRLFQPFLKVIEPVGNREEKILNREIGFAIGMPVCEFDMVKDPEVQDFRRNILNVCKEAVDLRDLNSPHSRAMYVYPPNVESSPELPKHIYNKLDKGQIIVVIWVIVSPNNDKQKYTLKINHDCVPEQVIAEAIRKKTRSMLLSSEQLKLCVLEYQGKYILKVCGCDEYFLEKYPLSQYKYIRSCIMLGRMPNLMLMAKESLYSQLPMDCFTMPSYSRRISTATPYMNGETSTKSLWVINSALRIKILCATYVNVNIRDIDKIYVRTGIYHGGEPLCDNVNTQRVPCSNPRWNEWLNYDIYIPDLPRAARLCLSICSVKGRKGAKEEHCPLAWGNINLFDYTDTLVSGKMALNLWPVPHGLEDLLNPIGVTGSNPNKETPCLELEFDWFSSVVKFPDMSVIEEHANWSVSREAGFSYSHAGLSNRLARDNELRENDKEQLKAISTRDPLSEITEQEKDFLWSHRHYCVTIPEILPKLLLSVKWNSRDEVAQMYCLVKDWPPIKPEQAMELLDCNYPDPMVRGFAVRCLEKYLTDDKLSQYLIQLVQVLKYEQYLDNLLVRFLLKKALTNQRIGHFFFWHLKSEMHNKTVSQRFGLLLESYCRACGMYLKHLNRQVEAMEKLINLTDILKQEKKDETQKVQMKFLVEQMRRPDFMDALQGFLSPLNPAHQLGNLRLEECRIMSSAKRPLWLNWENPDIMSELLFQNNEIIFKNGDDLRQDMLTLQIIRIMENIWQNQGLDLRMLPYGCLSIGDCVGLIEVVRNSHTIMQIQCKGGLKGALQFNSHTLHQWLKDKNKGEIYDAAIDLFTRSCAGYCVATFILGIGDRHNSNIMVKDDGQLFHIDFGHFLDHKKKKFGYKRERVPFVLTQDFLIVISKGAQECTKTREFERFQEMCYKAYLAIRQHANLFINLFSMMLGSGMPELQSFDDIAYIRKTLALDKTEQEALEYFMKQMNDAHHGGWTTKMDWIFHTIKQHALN
T3 sequence (P42338 whole entry, canonical isoform): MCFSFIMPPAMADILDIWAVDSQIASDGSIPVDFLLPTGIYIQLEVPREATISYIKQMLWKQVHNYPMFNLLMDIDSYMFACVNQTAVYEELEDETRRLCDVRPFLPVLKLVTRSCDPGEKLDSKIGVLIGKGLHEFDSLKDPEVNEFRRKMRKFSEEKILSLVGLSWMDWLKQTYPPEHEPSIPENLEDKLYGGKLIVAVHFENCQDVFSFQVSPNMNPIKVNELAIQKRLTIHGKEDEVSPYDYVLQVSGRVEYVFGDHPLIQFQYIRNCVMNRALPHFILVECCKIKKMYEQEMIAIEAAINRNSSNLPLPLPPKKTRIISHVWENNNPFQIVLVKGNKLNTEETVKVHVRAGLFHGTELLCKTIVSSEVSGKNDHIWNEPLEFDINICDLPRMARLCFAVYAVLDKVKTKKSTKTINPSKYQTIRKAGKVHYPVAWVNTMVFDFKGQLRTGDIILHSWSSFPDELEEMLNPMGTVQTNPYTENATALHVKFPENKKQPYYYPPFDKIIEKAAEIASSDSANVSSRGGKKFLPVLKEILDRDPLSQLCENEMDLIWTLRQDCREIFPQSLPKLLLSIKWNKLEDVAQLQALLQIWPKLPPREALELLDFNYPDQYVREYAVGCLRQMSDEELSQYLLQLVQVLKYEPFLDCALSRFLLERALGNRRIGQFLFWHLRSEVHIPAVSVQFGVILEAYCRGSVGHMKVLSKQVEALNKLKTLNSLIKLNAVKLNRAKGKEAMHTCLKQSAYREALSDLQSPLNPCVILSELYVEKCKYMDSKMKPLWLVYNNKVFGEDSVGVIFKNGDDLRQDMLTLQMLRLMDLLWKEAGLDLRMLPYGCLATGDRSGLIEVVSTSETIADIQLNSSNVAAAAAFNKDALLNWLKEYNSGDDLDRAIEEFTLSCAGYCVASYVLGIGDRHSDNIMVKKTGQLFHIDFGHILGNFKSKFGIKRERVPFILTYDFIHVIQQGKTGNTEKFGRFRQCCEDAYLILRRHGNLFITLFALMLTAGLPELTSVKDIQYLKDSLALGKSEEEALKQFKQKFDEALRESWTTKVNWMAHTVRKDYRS
Sequence of Phosphatidylinositol 4,5-bisphosphate 3-kinase catalytic subunit gamma isoform (P48736 whole entry, canonical isoform): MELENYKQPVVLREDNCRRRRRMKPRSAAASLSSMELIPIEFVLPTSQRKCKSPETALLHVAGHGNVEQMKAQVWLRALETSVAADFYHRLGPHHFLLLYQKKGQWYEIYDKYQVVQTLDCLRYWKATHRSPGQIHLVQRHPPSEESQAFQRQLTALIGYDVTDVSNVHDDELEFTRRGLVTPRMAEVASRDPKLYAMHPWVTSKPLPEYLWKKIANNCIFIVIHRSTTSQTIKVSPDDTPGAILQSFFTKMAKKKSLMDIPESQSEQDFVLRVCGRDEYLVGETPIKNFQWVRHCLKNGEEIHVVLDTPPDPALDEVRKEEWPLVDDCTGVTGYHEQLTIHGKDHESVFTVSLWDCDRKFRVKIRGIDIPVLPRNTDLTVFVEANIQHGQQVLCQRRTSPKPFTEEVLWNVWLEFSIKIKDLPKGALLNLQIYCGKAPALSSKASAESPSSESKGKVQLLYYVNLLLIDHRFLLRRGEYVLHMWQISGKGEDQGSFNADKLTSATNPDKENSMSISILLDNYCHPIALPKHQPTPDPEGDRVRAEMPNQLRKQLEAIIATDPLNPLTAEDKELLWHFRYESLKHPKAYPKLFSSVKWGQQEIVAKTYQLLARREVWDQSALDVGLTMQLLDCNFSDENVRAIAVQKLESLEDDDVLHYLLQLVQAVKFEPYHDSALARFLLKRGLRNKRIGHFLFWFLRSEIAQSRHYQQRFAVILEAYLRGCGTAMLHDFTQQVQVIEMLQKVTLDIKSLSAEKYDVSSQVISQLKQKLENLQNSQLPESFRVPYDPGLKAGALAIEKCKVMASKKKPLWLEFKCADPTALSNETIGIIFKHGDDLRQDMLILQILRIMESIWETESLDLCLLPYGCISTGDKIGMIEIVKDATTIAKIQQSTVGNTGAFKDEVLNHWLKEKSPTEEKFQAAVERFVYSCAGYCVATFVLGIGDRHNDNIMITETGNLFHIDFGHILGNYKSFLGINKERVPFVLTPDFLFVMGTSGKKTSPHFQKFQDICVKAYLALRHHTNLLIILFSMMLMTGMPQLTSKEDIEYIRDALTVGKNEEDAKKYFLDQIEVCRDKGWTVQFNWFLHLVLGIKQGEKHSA

Usually Papp A→B stands for how fast a substance crosses the layer from the apical side. In general, inhibition in vivo refers to the change of the read-out against control, counted positive when it falls. What is called pIC50 is the negative decadic logarithm of the IC50, by convention in mol/L. A word on the fraction unbound: it is the share of the substance not bound to proteins or other matrix. The low end stands for extensive binding, the high end for weak binding. Broadly, the bioavailability is dose-corrected exposure relative to a reference, in per cent. Broadly, the logD is the decadic logarithm of the distribution of all forms, ionised or not, between an organic phase and buffer at a given pH. As for `CC(Nc1cccc(Cl)c1F)c1cc(C(=O)NCCN(C)C)cn2c(=O)cc(N3CCOCC3)nc12` (single isomer, unassigned; (-)), the Papp A→B in series [1] was found to be 0.9 ×10⁻⁶ cm/s. For the same compound, the inhibition in vivo at 50 mg/kg in [2] is 26%; in [19], 40%. The pIC50 in [3] is 6.17; in series [7] it was 6.01; in series [10] it was 7.29; in [14], 8.15; in series [15], 8.40; in [17], 7.04. The Ratio IC50 in [4] came to 240. The same compound had a concentration at 0.5 h in [5] of 21 µM. For the same compound, the results for the Ratio in [6] and in series [12] were 83 and 48, respectively. In [8], this compound had a concentration at 4 h of 12 µM. Besides, the fraction unbound in series [9] stood at 0.016; in [13], 0.033. For the same compound, in series [11], the clearance turned out to be 10 mL/min/kg. Further, the bioavailability in series [16] came to 39%. This compound yielded a logD in series [18] of 2.7.
